TAG inh: triacylglycerol accumulation inhibition; inhibition, % at 12.5 µM; 230,000 tested, 0.66% active; H9c2 cells, Nile Red lipid (TAG) fluorescence; cells loaded with 200 µM oleic acid;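 active means pattern-corrected inhibition of lipid staining of at least 50% with the nuclear-stain viability signal not falling by more than 50%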
Vif imaging: inhibitors of HIV Vif; HEK293T cells, Vif self-association by quenched fluorescence, imaging, 24 h; inhibition, % at 7.49 µM; 340,000 tested, 0.35% active; in the data active means inhibition above about 50%, passing the limit was not always enough
SR-BI DiI inh: mouse SR-BI HDL lipid transfer inhibition; inhibition, % at 12.5 µM; Q61009; 320,000 tested, 0.96% active; ldlA[mSR-BI] CHO cells, DiI-HDL uptake fluorescence, 3 h; AID 488896;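 active means mean replicate inhibition of at least 70% and a set share of replicates each scoring 70 or more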
Target sequence (Q61009 whole entry, looked up): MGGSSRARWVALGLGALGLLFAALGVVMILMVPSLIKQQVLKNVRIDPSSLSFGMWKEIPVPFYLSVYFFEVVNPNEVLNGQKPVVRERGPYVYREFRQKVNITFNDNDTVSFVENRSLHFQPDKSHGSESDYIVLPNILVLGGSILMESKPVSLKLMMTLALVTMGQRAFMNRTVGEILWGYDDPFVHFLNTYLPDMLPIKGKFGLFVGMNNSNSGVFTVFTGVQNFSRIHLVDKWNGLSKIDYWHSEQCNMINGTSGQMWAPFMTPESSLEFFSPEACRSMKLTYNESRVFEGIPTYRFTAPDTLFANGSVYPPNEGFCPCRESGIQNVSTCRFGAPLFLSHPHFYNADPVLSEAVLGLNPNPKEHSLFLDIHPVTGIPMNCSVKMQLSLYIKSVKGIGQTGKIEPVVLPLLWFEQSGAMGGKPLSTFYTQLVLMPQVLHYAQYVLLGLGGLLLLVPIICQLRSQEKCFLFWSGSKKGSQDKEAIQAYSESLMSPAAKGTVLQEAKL
SR-BI uptake up: enhances SR-BI lipid uptake from DiI-HDL; CHO ldlA[mSR-BI] cells, DiI-HDL uptake fluorescence, 3 h; 100 = double the neutral-control signal; activation, % at 12.5 µM; 320,000 tested, 0.096% active;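 active means mean replicate activation of at least 60% and every replicate at or above 60%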
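Material – SR-BI-overexpressing, LDLR-lacking CHO cells · Medium – BSA-supplemented, HEPES-buffered Ham's F12, pH 7.4 · Doses – single concentration · Times – compound with DiI-HDL co-incubation, 3 h at 37 °C · Measured by – bottom-read fluorescence, 550/595 nm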
SMARCA2 activ: SMARCA2 function activation, primary screen; 370,000 tested, 1% active; activation, % at 9.1 µM; MG213 cells, MMTV-luciferase reporter, dexamethasone, overnight; in the data active means activation above about 7.8%
Each line names hits and unclear results; the compound was inactive in the other large screens. In the library only some 2.5% were active in any assay of this set; here they are far more common.

Cc1ccc(O)c(NC(=O)c2cc(-c3ccccc3)on2)c1	SMARCA2 activ 7.8
O=C(COc1ccccc1)c1ccccc1	none
COC(=O)c1c(NC(=O)Cc2cccs2)sc2c1CCC(C)C2 (stereo unspecified)	SR-BI DiI inh inconclusive (no result: TAG inh)
O=[N+]([O-])c1ccc(SCCc2ccncc2)cc1	none
O=C(Nc1ccc2c(c1)OCCO2)c1cc2sccc2n1Cc1ccc(F)cc1	none
CCOc1ccc(CCNc2nc3ccc(C)cc3n3cnnc23)cc1OCC	none (no result: TAG inh)
C/C(=N/NC(=O)CNC(=O)c1ccccn1)c1ccc([N+](=O)[O-])cc1	SR-BI DiI inh 80
COc1ccc(NC(=O)COC(=O)c2ccc(N3CCCC3=O)cc2)cc1	none (no result: Vif imaging)
O=C(OCc1ccccc1)C1CCCN1C(=O)c1ccccc1[N+](=O)[O-] (stereo unspecified)	Vif imaging 56 (no result: TAG inh)
CC(=O)NC(c1ccc(C)cc1)c1cc(Cl)c2cccnc2c1O (stereo unspecified)	TAG inh 50
COc1ccc(NC(=O)NCCC2=CCCCC2)cc1	none
COc1cc2c(cc1NC(=O)CSc1nnc(-c3cccc(Cl)c3)n1Cc1ccco1)oc1ccccc12	none (no result: TAG inh, Vif imaging, SR-BI DiI inh, SR-BI uptake up)
CCOc1cc(/C=C/C(=O)OCC(=O)NC2CCS(=O)(=O)C2)ccc1OCc1ccccc1 (stereo unspecified)	SR-BI DiI inh 73.5
Cc1ccc(CN2CCSc3ccc(C(=O)NC4CCN(Cc5ccccc5)CC4)cc32)cc1	none
Cc1ccc(NC(=O)c2ccc(Cl)c(S(=O)(=O)Nc3c(C)n(C)n(-c4ccccc4)c3=O)c2)cc1Cl	SR-BI DiI inh 73
OCCOCCn1c(C2CCCN2c2nc(-c3ccc(F)cc3)cs2)nc2cc(C(F)(F)F)ccc21 (stereo unspecified)	none (no result: Vif imaging)
Cc1ccc(C(c2cc(Cl)c3cccnc3c2O)N2CCN(C)CC2)cc1 (stereo unspecified)	Vif imaging 54 (no result: TAG inh, SMARCA2 activ)
C[C@H](O)[C@@H]1CN2CCc3c([nH]c4ccccc34)[C@@H]2C[C@@H]1N(C)C(=O)Nc1cc(Cl)cc(Cl)c1	none (no result: Vif imaging, SR-BI DiI inh, SR-BI uptake up)
C[C@H]1C[C@H]2[C@@H]3CCC4=CC(=O)C=C[C@]4(C)[C@@]3(F)[C@@H](O)C[C@]2(C)[C@@]1(O)C(=O)CO	none
O=c1c2ccccc2nnn1Cc1ccccc1	none (no result: SR-BI DiI inh, SR-BI uptake up)
COc1ccc(C(=O)C=CNNC(=O)c2ccc(Cl)cc2)cc1	SR-BI DiI inh 95
O=c1cc(N2CCOCC2)[nH]c(=O)n1Cc1ccc(F)cc1	SR-BI uptake up 231 (no result: Vif imaging)
NC(=O)c1sc2nc(-c3ccco3)ccc2c1N	none
C#CCNC(=O)C[C@H]1C[C@@]2(C(=O)OC)C(=C[C@H](COCc3ccccc3)O[C@@H]2C)N(CCC2=CCCCC2)C1=O	none (no result: TAG inh, Vif imaging, SR-BI DiI inh, SR-BI uptake up)
C=CCN1C(=O)[C@@H](CC(=O)NCc2cccc(C(F)(F)F)c2)[C@]2(C(=O)OCC)CCCCC/C=C/12	none (no result: TAG inh, Vif imaging, SR-BI DiI inh, SR-BI uptake up)
Cc1cc(/C=N/NC(=O)c2ccc(CN3CCOCC3)cc2)c(C)n1-c1ccccc1	SR-BI DiI inh 72 (no result: TAG inh)
O=C1N=c2ccccc2=C1c1sc(Nc2ccc(O)cc2)nc1O	SMARCA2 activ 7.8
CCC[C@@H]1Cc2ccccc2N1C(C)=O	none
CSC(=S)NN=C(C)c1cccc(C)n1	TAG inh 55
N#Cc1c(N)[nH]c2ccc(Sc3ccccc3)cc12	TAG inh 54
COC(=O)[C@]12C[C@H](CC(=O)N3CCN(C(=O)c4ccco4)CC3)C(=O)N(Cc3ccccc3)C1=C[C@H](C(C)(C)C)O[C@@H]2C	none (no result: TAG inh, Vif imaging, SR-BI DiI inh, SR-BI uptake up)
Cc1c(Cl)cccc1N1C(=O)CC(N(O)c2ccccc2)C1=O (stereo unspecified)	SR-BI uptake up 218
Cc1c(NC(=O)c2nn3c(C(F)(F)F)cc(-c4ccccc4)nc3c2Cl)c(=O)n(-c2ccccc2)n1C	none (no result: TAG inh, Vif imaging)
C=CCNC(=S)N(C)[C@H]1C[C@H]2c3cc(-c4ccccc4C)ccc3CCN2C[C@H]1[C@H](C)O	none (no result: TAG inh, Vif imaging, SR-BI DiI inh, SR-BI uptake up)
Cc1ccccc1-c1cccc2[nH]c3c(c12)CCN1C(=O)[C@H]2[C@H](C)ON(C)[C@H]2C[C@@H]31	none (no result: TAG inh, Vif imaging, SR-BI DiI inh, SR-BI uptake up)
CC(=O)Nc1ccc(NC(=O)CSc2nnc(-c3n[nH]c4c3CCC4)n2N)cc1	none (no result: TAG inh, Vif imaging, SR-BI DiI inh, SR-BI uptake up)
O=c1c2sc3ccccc3c2[nH]c(=S)n1CCN1CCOCC1	SR-BI uptake up 71.3
COc1ccc(NC(=O)C(=O)NCC(=O)Nc2cc(OC)ccc2OC)cc1	none
O=C(N[C@H](C(=O)N1CCC[C@H]1C(=O)NCCc1ccccc1Cl)c1ccccc1)c1ccc(Cl)cc1Cl	none (no result: TAG inh, Vif imaging, SR-BI DiI inh, SR-BI uptake up)
CCCCCC[N+](C)(C)CC/C=C1/c2ccccc2Sc2ccc(Cl)cc21	TAG inh 56 (no result: SR-BI DiI inh, SR-BI uptake up)
O=c1c2ccccc2oc2cc(Br)ccc12	none
NC1=C(Cl)C(=O)c2ccccc2C1=O	TAG inh 65.9
COC(=O)Cc1csc(Nc2ccc(Cl)cc2)n1	none (no result: TAG inh)
CCn1c2ccccc2c2cc(NC(=O)c3cccc([N+](=O)[O-])c3)ccc21	SR-BI DiI inh 80
CCNC(=O)N1CCN(c2ccc(N3CCN(C(=O)NCC)[C@H](C)C3)c(C)c2)[C@@H](C)C1	none (no result: TAG inh, Vif imaging, SR-BI DiI inh, SR-BI uptake up)
Cc1cc(C)cc(-n2c(C)cc(/C=N/NC(=O)c3ccncc3)c2C)c1	none
CCCSc1nc2cc(S(=O)(=O)N3CCOCC3)ccc2n1CC	none (no result: Vif imaging)
CCOc1cc(/C=C/c2nc3ccccc3s2)ccc1OCC(=O)N1CCOCC1	SR-BI DiI inh 77.6 (no result: TAG inh)
COC(=O)c1ccccc1CSc1nsc(/C=C/N(C)C)c1C#N	SR-BI DiI inh 101 (no result: TAG inh, SMARCA2 activ)
C=CCC[C@@H](Cc1ccc(F)cc1)C(=O)OC[C@@H](Cc1c[nH]c2ccccc12)NC(=O)[C@@H](CC=C)CC(=O)N[C@@H](CO)Cc1ccccc1	SR-BI uptake up 74.2
CN(/N=C/c1ccc(N(C)C)cc1)C1=NS(=O)(=O)c2ccccc21	Vif imaging 127.9 (no result: TAG inh)
O=c1c2c3nc4ccccc4nc3n(/N=C/c3ccco3)c2ncn1CCC1=CCCCC1	SR-BI uptake up 67.3 (no result: TAG inh)
Nc1cc2[nH]c(=O)c3ccccc3c2cc1Br	none
O=C(Nc1cccnc1)/C(N=Nc1ccc(Cl)c(C(F)(F)F)c1)=C(\O)c1ccccc1	SR-BI DiI inh 77.4 (no result: TAG inh)
COC(=O)C1OC(OC2CC[C@]3(C)C(CC[C@@]4(C)[C@@H]3CC=C3[C@@H]5CC(C)(C)CC[C@]5(C(=O)OC5OC(CO)C(O)C(O)C5O)CC[C@]34C)C2(C)C)C(O)C(O)C1O[C@H]1OCC(O)C(O)C1O (stereo partly specified)	SR-BI uptake up 119.1 (no result: SMARCA2 activ)
CC1CCN(c2nc(-c3ccncc3)nc3ccccc23)CC1	SR-BI DiI inh 80
CC(=O)c1ccc(NC(=O)CSc2nc(C3CC3)nc3ccccc23)cc1	Vif imaging 51 (no result: TAG inh)
O=C(NCCc1ccccc1)c1nccc2ccccc12	none
NC(=S)N/N=C1\CC(n2nnnc2-c2ccccc2Cl)C2COC1O2 (stereo unspecified)	SMARCA2 activ 7.8
